# pIC50: −log10 of the molar value.
# Experiments:
# K562 = test: Antiproliferative activity against human K562 cells measured after 48 hrs by MTT assay; assay type: functional, cell-based; settings: K562, 48 h
# In short: (§1)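 Cells kept in 10% FBS medium with penicillin/streptomycin/L-glutamine at 37 °C, 5% CO2 (MDA-MB-231 in DMEM, K562 in RPMI 1640). Viability read by MTT reduction to formazan after 48 h of exposure. IC50 obtained by nonlinear regression against vehicle control, given as mean ±SD of three independent experiments (n = 2 where footnoted).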
# MDA-MB-231 = test: Antiproliferative activity against human MDA-MB-231 cells measured after 48 hrs by MTT assay; assay type: functional, cell-based; settings: MDA-MB-231, 48 h; in short: as §1
SMILES,pIC50 (K562),pIC50 (MDA-MB-231)
O=C1c2ccccc2C(=O)c2occc21,5.28,< 5.00
CC(C)=CCC1=C(O)C(=O)c2ccccc2C1=O [LAPACHOL],< 5.00,< 5.00
CC1(C)CCC2=C(O1)C(=O)c1ccccc1C2=O [ALPHA-LAPACHONE],< 5.00,< 5.00

# From ChEMBL document CHEMBL4145650, “Napabucasin and Related Heterocycle-Fused Naphthoquinones as STAT3 Inhibitors with Antiproliferative Activity against Cancer Cells” (J Nat Prod, 2018)
